The values that follow come from BindingDB's records for doi:10.1016/j.bmcl.2007.12.018 (Novartis Institute For Biomedical Research, 2008).

The assay deals with RAC-alpha serine/threonine-protein kinase (Homo sapiens, UniProt P31749). Put plainly: Inhibition of phosphorylation of T308-PKB in human U87MG cells by ELISA. The method in brief: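 Cell capture ELISA for phospho-T308 PKB in U87MG cells; IC50 determined.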
RAC-alpha serine/threonine-protein kinase, sequence (P31749 whole entry): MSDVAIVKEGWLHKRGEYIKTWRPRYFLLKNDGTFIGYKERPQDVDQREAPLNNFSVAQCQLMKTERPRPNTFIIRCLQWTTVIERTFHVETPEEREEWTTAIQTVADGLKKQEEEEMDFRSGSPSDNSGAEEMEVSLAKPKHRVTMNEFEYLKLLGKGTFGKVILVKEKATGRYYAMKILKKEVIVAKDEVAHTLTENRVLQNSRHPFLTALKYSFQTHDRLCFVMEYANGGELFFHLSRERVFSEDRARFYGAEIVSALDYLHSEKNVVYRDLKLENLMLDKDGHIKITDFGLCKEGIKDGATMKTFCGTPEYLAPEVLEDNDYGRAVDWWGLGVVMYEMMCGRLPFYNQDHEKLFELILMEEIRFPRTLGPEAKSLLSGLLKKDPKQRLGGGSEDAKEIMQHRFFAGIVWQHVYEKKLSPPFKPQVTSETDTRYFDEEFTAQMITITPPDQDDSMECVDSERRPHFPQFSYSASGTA
Background: An ELISA detects its analyte on a solid surface through an enzyme-linked reagent.
As a reminder, the IC50 is the concentration that gives 50% inhibition. A high value points to a need for much substance. `Cn1c(=O)n(-c2ccc(C(C)(C)C#N)cc2)c2c3cc(C#Cc4cccnc4)ccc3ncc21` gave a half-inhibitory concentration (IC50) of 33 nM.

Compound `Cc1nc2cnc3ccc(C#Cc4cccnc4)cc3c2n1-c1ccc(C(C)C#N)cc1` (centres undefined) gave a 50% inhibitory concentration (IC50) of 45 nM.

`Cc1nc2cnc3ccc(C#Cc4cccnc4)cc3c2n1-c1ccc(CC#N)cc1` displayed an IC50 of 77 nM.

As for `CCc1nc2cnc3ccc(C#Cc4cccnc4)cc3c2n1-c1ccc(CC#N)cc1`, the 50% inhibitory concentration (IC50) was 138 nM.
